Data published in ChEMBL document CHEMBL4041475, “Novel 2-arylazoimidazole derivatives as inhibitors of Trypanosoma cruzi proliferation: Synthesis and evaluation of their biological activity” (Eur J Med Chem, 2017).
Activity calls are given as the source filed them. No cut-off for these calls is given here.

Columns and labels:
Trypanosoma cruzi [1] = experiment: Trypanocidal activity against Trypanosoma cruzi TCC epimastigotes at 1 to 15 uM supplemented with fresh medium containing compound every 9 to 10 days by haemocytometric method; format: functional
Method in brief: (§1)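 TCC strain epimastigotes grown at 28 °C in Diamond medium with haemin and 10% FBS. Seeded at 10×10⁶/mL in duplicate with 1, 5, 10 or 15 μM compound, alongside untreated cultures. Counted daily in a haemocytometer. Every ~9–10 days, re-diluted to 5×10⁶/mL in fresh compound-containing medium to start a new round.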

[2] = Cytotoxicity against mouse RAW cells assessed as reduction in cell viability after 24 hrs by MTT assay; format: cell-based
Method in brief: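 RAW cells, 1x10⁵ per well, exposed to 125–1000 μM compound for 24 h at 37 °C, 5% CO₂; MTT added at 1.5 mg/mL final for 4 h, formazan dissolved in 1% SDS/0.01 M HCl, absorbance at 540 nm. CC50 obtained by linear regression of log OD against log concentration. Run in duplicate.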

Trypanosoma cruzi [3] = experiment: Trypanocidal activity against Trypanosoma cruzi TCC epimastigotes assessed as effect on parasite motility at 1 to 15 uM supplemented with fresh medium containing compound every 9 to 10 days measured on third week; format: functional; method in brief: as §1
Trypanosoma cruzi [4] = experiment: Trypanocidal activity against Trypanosoma cruzi RA tripamastigote bloodstream forms infected in Balb/c mouse assessed as reduction in circulating parasite level in acute phase at 100 mg/kg, po administered on day 9 post infection for 5 consecutive days; format: functional, organism-based
Method in brief: (§2)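 Balb/c males, 6–8 weeks, groups of six, infected i.p. with 100 RA strain bloodstream trypomastigotes. Oral dosing for 5 consecutive days once parasites were circulating, in 0.1 M PBS pH 7.2, with vehicle as negative control. Tail-vein blood (5 μl) diluted 1:10 in NH₄Cl/Tris lysis buffer and counted in a haemocytometer every other day.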

Trypanosoma cruzi [5] = experiment: Trypanocidal activity against Trypanosoma cruzi TCC epimastigotes assessed as parasite duplication time at 1 to 15 uM supplemented with fresh medium containing compound every 9 to 10 days measured on third week; format: functional; method in brief: as §1
Trypanosoma cruzi [6] = experiment: Trypanocidal activity against Trypanosoma cruzi TCC epimastigotes assessed as maximal parasite density at 15 uM measured after 9 to 10 days by haemocytometric method (reference value: 45 10^6/ml); format: functional; method in brief: as §1
Trypanosoma cruzi [7] = experiment: Trypanocidal activity against Trypanosoma cruzi RA tripamastigote bloodstream forms isolated from infected CF1 mouse blood after 24 hrs by haemocytometric method; format: functional
Method in brief: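 RA strain bloodstream trypomastigotes taken from CF1 mouse blood at parasitaemia peak (day 5 p.i.) and diluted in medium to 1.5×10⁶/ml. Exposed in duplicate to 125–1000 μM compound at 4 °C for 24 h. Viable parasites counted in a haemocytometer; % lysis computed against untreated control. IC50 obtained from log %L against log concentration.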

Trypanosoma cruzi [8] = experiment: Trypanocidal activity against Trypanosoma cruzi TCC epimastigotes assessed as effect on parasite viability at 1 to 15 uM supplemented with fresh medium containing compound every 9 to 10 days measured on third week by maximal parasite density; format: functional; method in brief: as §1
Trypanosoma cruzi [9] = experiment: Trypanocidal activity against Trypanosoma cruzi TCC epimastigotes assessed as maximal parasite density at 1 to 15 uM supplemented with fresh medium containing compound every 9 to 10 days measured on third week by haemocytometric method; format: functional; method in brief: as §1
Trypanosoma cruzi [10] = experiment: Trypanocidal activity against Trypanosoma cruzi RA tripamastigote bloodstream forms infected in Balb/c mouse assessed as mouse survival at 100 mg/kg, po administered on day 9 post infection for 5 consecutive days measured daily during compound dosing up to 45 days post infection; format: functional
Method in brief: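 Male Balb/c mice (6–8 weeks, groups of six) were infected intraperitoneally with 100 bloodstream trypomastigotes harvested from CF1 mice. Oral dosing at 100 mg/kg/day for five consecutive days began once circulating parasites were confirmed microscopically, on day 9 p.i. Drugs were suspended in 0.1 M PBS (pH 7.2), prepared fresh daily; vehicle served as negative control. Mortality was recorded daily to 45 days p.i.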

Trypanosoma cruzi [11] = experiment: Trypanocidal activity against Trypanosoma cruzi RA tripamastigote bloodstream forms infected in Balb/c mouse assessed as reduction in parasitaemia at 100 mg/kg, po administered on day 9 post infection for 5 consecutive days measured on day 35 post infection relative to control; format: functional; parameters: scale not given: the % may be the effect or the level left; method in brief: as §2
Trypanosoma cruzi [12] = experiment: Trypanocidal activity against Trypanosoma cruzi TCC epimastigotes assessed as parasite duplication time at 15 uM measured after 9 to 10 days (reference value: 2 day); format: functional; method in brief: as §1
[13] = in the assay text read “day 18 post infection relative” for “day 35 post infection relative”

In the case of O=C(Cn1ccnc1/N=N/c1ccc([N+](=O)[O-])cc1)N1CCOCC1, the Activity (Trypanosoma cruzi [1]) is reported as “inactive”.

In the case of O=C(Cn1ccnc1/N=N/c1ccc([N+](=O)[O-])cc1)N1CCCCC1, the CC50 at 24 h [2] is reported as 206 µM, the Activity (Trypanosoma cruzi [3]) is reported as “Active” and the Activity (Trypanosoma cruzi [4]) is reported as “Active”. For the same molecule, the Time (Trypanosoma cruzi [5]) was 9 to 12 days, the Activity (Trypanosoma cruzi [6]) was 20 ×10⁶ /ml and the IC50 (Trypanosoma cruzi [7]) was 645 µM. The Activity (Trypanosoma cruzi [8]) was “Active”, the Activity (Trypanosoma cruzi [9]) was 5 - 6 ×10⁶ /ml and the survival at 100 mg/kg (Trypanosoma cruzi [10]) was 67%. For the same molecule, the Activity (Trypanosoma cruzi [11]; [13]) was 71% and the Time (Trypanosoma cruzi [12]) was 4 days.

With O=C(Cn1ccnc1/N=N/c1ccc([N+](=O)[O-])cc1)NC1CCCCC1 the Activity (Trypanosoma cruzi [1]) was “inactive”.

For O=C(Cn1ccnc1/N=N/c1ccc(Cl)cc1)N1CCCC1, the Activity (Trypanosoma cruzi [1]) was “inactive”.

For O=C(Cn1ccnc1[N+](=O)[O-])NCc1ccccc1 [BENZNIDAZOLE], the Activity (Trypanosoma cruzi [3]) was “Active”, the Activity (Trypanosoma cruzi [5]) was “Active” and the Activity (Trypanosoma cruzi [6]) was 25 ×10⁶ /ml. The Activity (Trypanosoma cruzi [8]) was “Active”, the Activity (Trypanosoma cruzi [9]) was “Active” and the survival at 100 mg/kg (Trypanosoma cruzi [10]) was 100%. The Activity (Trypanosoma cruzi [11]) was “Active” and the Time (Trypanosoma cruzi [12]) was 3 days.

In the case of COc1ccc(/N=N/c2nccn2CC(=O)NC2CCCCC2)c([N+](=O)[O-])c1, the Activity (Trypanosoma cruzi [1]) is reported as “inactive”.

For O=C(Cn1ccnc1/N=N/c1ccc(C(F)(F)F)cc1)NC1CCCCC1, the Activity (Trypanosoma cruzi [1]) was “inactive”.

For NC(CCCCNC(=O)Cn1ccnc1/N=N/c1ccc([N+](=O)[O-])cc1)C(=O)O (configuration not stated), the Activity (Trypanosoma cruzi [1]) was “inactive”.

For COc1ccc(/N=N/c2nccn2CC(=O)N2CCOCC2)c([N+](=O)[O-])c1, the Activity (Trypanosoma cruzi [1]) was “inactive”.

In the case of O=C(Cn1ccnc1/N=N/c1ccc(C(F)(F)F)cc1)N1CCOCC1, the Activity (Trypanosoma cruzi [1]) is reported as “inactive”.

For O=C(Cn1ccnc1/N=N/c1ccc(C(F)(F)F)cc1)N1CCCC1, the Activity (Trypanosoma cruzi [1]) was “inactive”.

In the case of O=C(Cn1ccnc1/N=N/c1ccc(Cl)c(Cl)c1)N1CCCC1, the Activity (Trypanosoma cruzi [1]) is reported as “inactive”.

Work on CN(C)c1ccc(C(=C2C=CC(=[N+](C)C)C=C2)c2ccc(N(C)C)cc2)cc1 [GENTIAN VIOLET] yielded an IC50 (Trypanosoma cruzi [7]) of 2.8 µM.

For COc1ccc(/N=N/c2nccn2CC(=O)N2CCCCC2)c([N+](=O)[O-])c1, the Activity (Trypanosoma cruzi [1]) was “inactive”.

In the case of O=C(Cn1ccnc1/N=N/c1ccc(Cl)cc1)N1CCCCC1, the Activity (Trypanosoma cruzi [1]) is reported as “inactive”.

With O=C(Cn1ccnc1/N=N/c1ccc([N+](=O)[O-])cc1)N1CCCC1 the Activity (Trypanosoma cruzi [1]) was “inactive”.

With O=C(Cn1ccnc1/N=N/c1ccc(C(F)(F)F)cc1)N1CCCCC1 the CC50 at 24 h [2] was 415 µM, the Activity (Trypanosoma cruzi [3]) was “Active” and the Activity (Trypanosoma cruzi [4]) was “Active”. For the same molecule, the Time (Trypanosoma cruzi [5]) was 9 to 12 days, the IC50 (Trypanosoma cruzi [7]) was 1080 µM and the Activity (Trypanosoma cruzi [8]) was “Active”. The Activity (Trypanosoma cruzi [9]) was 5 - 6 ×10⁶ /ml, the survival at 100 mg/kg (Trypanosoma cruzi [10]) was 67% and the Activity (Trypanosoma cruzi [11]; [13]) was 60%.
